# What was measured:
# Assay type in all cases: functional
# [1] = test system: Aspergillus fumigatus; test: Antifungal activity against Aspergillus fumigatus ATCC 16424 after 48 hrs by broth microdilution method; conditions: ATCC 16424, 48 h
# Method in brief: (§1)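 Plates were incubated at 35 °C for 48 h. MIC was reported only where both criteria held: turbidity clearly lower than in control wells without antifungal on visual comparison, and growth reduced by more than 50% relative to those controls, measured as absorbance at 530 nm.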
# [2] = test system: Nakaseomyces glabratus; test: Antifungal activity against Candida glabrata ATCC 48435 after 48 hrs by broth microdilution method; conditions: ATCC 48435, 48 h; method in brief: as §1
# [3] = test system: Candida albicans; test: Antifungal activity against Candida albicans ATCC 10231 assessed as reduction in growth after 48 hrs by broth microdilution method relative to control
# Method in brief: (§2)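 Growth was read as absorbance at 530 nm after incubation at 35 °C for 48 h. Percent reduction was calculated relative to control wells containing no antifungal, alongside a visual comparison of turbidity with those wells.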
# [4] = test system: Cryptococcus neoformans; test: Antifungal activity against Cryptococcus neoformans ATCC 36556 assessed as reduction in growth after 48 hrs by broth microdilution method relative to control; method in brief: as §2
# [5] = test system: Nakaseomyces glabratus; test: Antifungal activity against Candida glabrata ATCC 48435 assessed as reduction in growth after 48 hrs by broth microdilution method relative to control; method in brief: as §2
# [6] = test system: Candida albicans; test: Antifungal activity against Candida albicans ATCC 10231 after 48 hrs by broth microdilution method; conditions: ATCC 10231, 48 h; method in brief: as §1
# [7] = test system: Aspergillus fumigatus; test: Antifungal activity against Aspergillus fumigatus ATCC 16424 reduction in growth after 48 hrs by broth microdilution method relative to control; method in brief: as §2
# [8] = test system: Cryptococcus neoformans; test: Antifungal activity against Cryptococcus neoformans ATCC 36556 after 48 hrs by broth microdilution method; conditions: ATCC 36556, 48 h; method in brief: as §1
MIC50 [1],MIC50 [2],MIC50 [6],MIC50 [8],SMILES,inhibition (INH) [3],inhibition (INH) [4],inhibition (INH) [5],inhibition (INH) [7]
16 µg/mL,> 62.5 µg/mL,,,C[C@@H]1CC[C@@]2(OC1)O[C@H]1C[C@H]3[C@@H]4CC[C@H]5C[C@@H](O)CC[C@]5(C)[C@H]4CC[C@]3(C)[C@H]1[C@@H]2C [TIGOGENIN],<25%,<25%,,
> 128 µg/mL,,32 µg/mL,,CC(=O)O[C@@H]1C[C@@]2(C)[C@@H](CC[C@@H]3[C@@H]2CC[C@]2(C)[C@@H]4[C@H](C[C@@H]32)O[C@]2(CC[C@@H](C)CO2)[C@H]4C)CC1=O,,<25%,<25%,
,,,,C[C@@H]1CC[C@@]2(OC1)O[C@H]1C[C@H]3[C@@H]4CC[C@H]5CC(=O)CC[C@]5(C)[C@H]4CC[C@]3(C)[C@H]1[C@@H]2C,<25%,<25%,<25%,<25%
,,,,CC(=O)O[C@H]1C[C@@]2(C)[C@@H](CC[C@@H]3[C@@H]2CC[C@]2(C)[C@@H]4[C@H](C[C@@H]32)O[C@]2(CC[C@@H](C)CO2)[C@H]4C)C[C@H]1O,<25%,<25%,<25%,<25%
> 128 µg/mL,6.25 µg/mL,16 µg/mL,62.5 µg/mL,CC(=O)O[C@@H]1C[C@@]2(C)[C@@H](CC[C@@H]3[C@@H]2CC[C@]2(C)[C@@H]4[C@H](C[C@@H]32)O[C@]2(CC[C@@H](C)CO2)[C@H]4C)C[C@H]1O,,,,
,,,,CC(=O)O[C@H]1C[C@@H]2CC[C@@H]3[C@H](CC[C@]4(C)[C@@H]5[C@H](C[C@@H]34)O[C@]3(CC[C@@H](C)CO3)[C@H]5C)[C@@]2(C)C[C@@H]1O,<25%,<25%,<25%,<25%
,,,,CC(=O)O[C@@H]1C[C@@H]2CC[C@@H]3[C@H](CC[C@]4(C)[C@@H]5[C@H](C[C@@H]34)O[C@]3(CC[C@@H](C)CO3)[C@H]5C)[C@@]2(C)C[C@@H]1O,<25%,<25%,<25%,<25%
,,,,C[C@@H]1CC[C@@]2(OC1)O[C@H]1C[C@H]3[C@@H]4CC[C@H]5C[C@@H](O)[C@H](O)C[C@]5(C)[C@H]4CC[C@]3(C)[C@H]1[C@@H]2C,<25%,<25%,<25%,<25%
,,,,CC(=O)O[C@H]1C[C@@]2(C)[C@@H](CC[C@@H]3[C@@H]2CC[C@]2(C)[C@@H]4[C@H](C[C@@H]32)O[C@]2(CC[C@@H](C)CO2)[C@H]4C)C[C@@H]1O,<25%,<25%,<25%,<25%
